Source: PubChem BioAssay (Broad Institute)
Shown are actives, neighbours in structure and some others; about 2.1% of the full set was active somewhere.
PGC1a acetyl inh: PGC1a acetylation modulation, inhibitor mode; U2OS PGC1a acetylation, AlphaScreen anti-acetyl-lysine; with virally co-expressed GCN5 acetyltransferase; inhibition, % at 15.6 µM; 350,000 tested, 0.17% active; AID 651687;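 active = every replicate shows inhibition of at least 40%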;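 note: 0% = neutral control wells and 100% = positive control wells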
AF4-AF9 inh: blocks AF4 peptide binding to human AF9 | AlphaScreen, biotin-AF4 peptide binding to FLAG-AF9 | P42568 | inhibition, % at 10 µM | 350,000 tested, 0.47% active;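 active = every replicate reaching a set inhibition limit, whatever the replicate mean, cut at about 25% in these data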;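 note: 0% = plate neutral control median and 100% = total signal loss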
Target sequence (P42568 whole entry, looked up): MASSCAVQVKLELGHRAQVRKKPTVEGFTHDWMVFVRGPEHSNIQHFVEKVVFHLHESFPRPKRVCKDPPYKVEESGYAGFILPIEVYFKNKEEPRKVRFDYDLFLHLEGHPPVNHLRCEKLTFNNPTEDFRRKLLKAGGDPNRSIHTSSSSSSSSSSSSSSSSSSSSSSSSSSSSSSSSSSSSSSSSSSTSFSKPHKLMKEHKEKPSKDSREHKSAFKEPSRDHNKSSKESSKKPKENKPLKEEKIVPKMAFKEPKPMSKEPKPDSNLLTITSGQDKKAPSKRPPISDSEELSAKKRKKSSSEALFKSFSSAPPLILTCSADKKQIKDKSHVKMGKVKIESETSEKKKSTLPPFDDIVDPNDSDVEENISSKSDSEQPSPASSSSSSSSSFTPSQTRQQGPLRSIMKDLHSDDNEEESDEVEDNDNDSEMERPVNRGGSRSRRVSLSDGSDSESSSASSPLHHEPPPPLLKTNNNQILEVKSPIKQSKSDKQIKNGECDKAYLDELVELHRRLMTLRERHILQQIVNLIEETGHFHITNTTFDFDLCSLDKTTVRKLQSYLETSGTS
INS-1E GSIS act: GLuc luminescence reporter in INS-1E cells, primary screen for activators of glucose-dependent secretion of insulin. INS-1E GLuc reporter insulin secretion, 2-3 h. activation, % at 16.6 µM. 370,000 tested, 0.61% active. AID 743287;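 active = lowest replicate activation of at least 40%, so every replicate reaches that level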;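 note: 0% = median of neutral control wells and 100% = median of IBMX positive control wells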
PAX8 inh HTS: inhibitors of PAX8 transcriptional activity in RMG-I cells; RMG-I TPO-luciferase reporter, SteadyGlo, 24 h; inhibition, % at 12.6 µM; 360,000 tested, 1.2% active; AID 652154;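 active = mean replicate inhibition at least 60% with every replicate also reaching 60%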;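 note: luciferase light reporting Pax8 driven TPO promoter activity; plate controls were median of neutral control wells for no effect and mitoxantrone controls for full effect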
Xi reactivation: reactivates the inactive X chromosome in mouse fibroblasts; XiGFP mouse fibroblasts, % GFP-positive cells imaging, 3 d; cells co-treated with 5-aza-dC sensitizer; scaled so ellipticine positive control = 100%; activation, % at 7.58 µM; 360,000 tested, 0.055% active;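 active = mean normalized replicate activation at least 10% and every replicate at or above 10%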;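 note: 0% = median of on-plate neutral control wells and 100% = ellipticine 6 µM median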
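Assay system: SV40-immortalized XiGFP fibroblast cells, line 68-5-11; buffer or medium: DMEM plus 5-aza-dC sensitizer; compound: one concentration, pinned; timing: compounds 3 days, fix/stain 15 min at room temperature; benchmarks: positive control ellipticine, 6 µM final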
EWS-Fli inh: inhibitors of EWS/Fli oncoprotein transcriptional activity | A673 NR0B1-luciferase reporter, viability-normalised | inhibition, % at 12.6 µM | 350,000 tested, 0.67% active;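 active = mean inhibition of at least 50% after viability correction, with every replicate also passing that limit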;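 note: firefly luciferase signal divided by Alamar Blue viability fluorescence both relative to DMSO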
* marks the source's active call; other numbers are inactive results; ? = inconclusive; . = no result shown.

SMILES	PGC1a acetyl inh	AF4-AF9 inh	INS-1E GSIS act	PAX8 inh HTS	Xi reactivation	EWS-Fli inh
N#C[C@H]1[C@H](c2ccccc2-c2ccccc2F)[C@H](CO)N1C(=O)C1CCC1	3	0	-1	.	0	-3
Cc1ccc(S(=O)(=O)N(C)C[C@H]2OCCCC[C@H](C)Oc3ccc(NS(=O)(=O)c4ccc(Cl)cc4)cc3C(=O)N([C@H](C)CO)C[C@H]2C)cc1	-8	-2	-4	31	0	-3
CC(C)c1ccc(-n2c(-c3ccccc3)c[n+]3c2CCc2ccccc2-3)cc1	-4	2	-66	90*	0	59*
C[C@@H]1CCCCO[C@@H](CN(C)C(=O)Nc2ccccc2)[C@@H](C)CN([C@@H](C)CO)C(=O)c2cc(NC(=O)Nc3ccc(C(F)(F)F)cc3)ccc2O1	1	35*	18	41	0	5
O=C(/C=C/Nc1ccccc1O)c1ccco1	-3	1	-33	-56	2	-22
O=C(Nc1ccccc1)N1CCCCN2[C@H](C1)[C@@H](c1ccc(C3=CCCCC3)cc1)[C@@H]2CO	-22	3	-18	18	0	-11
O=C(O)c1ccccc1NCCO	.	-3	9	6	0	-5
COc1cccc(S(=O)(=O)N[C@H]2C=C[C@H](CC(=O)NCc3ccccc3)O[C@@H]2CO)c1	-7	-2	0	1	0	-11
Nc1ncnc(N)c1N=Nc1ccccc1	6	-2	3	-10	0	-6
CCOC(=O)Cc1csc(NC(=S)NC(=O)c2ccccc2)n1	.	0	3	23	0	29
Cc1ccccc1-c1cnc2c(c1)C(=O)N([C@H](C)CO)C[C@@H](C)[C@@H](CN(C)CC1CCOCC1)O2	-2	-4	36	.	0	-10
CC(C)NC(=O)Nc1ccc2c(c1)CC(=O)N([C@H](C)CO)C[C@@H](C)[C@@H](CN(C)Cc1ccccc1)O2	-1	-1	10	18	0	13
O=C(N[C@@H]1CC[C@H](CC(=O)N2CCc3ccccc3C2)O[C@@H]1CO)C1CCOCC1	1	-21	1	6	0	1
Cc1ccc(NC(=O)Nc2nnc(CSCCOc3ccc(Cl)cc3)s2)cc1	.	-6	.	19	0	12
CCC(=O)N1[C@@H]2CN(C(=O)CC(F)(F)F)c3ccccc3[C@@H]2[C@@H]1CO	8	1	5	-3	0	6
Cc1ccc(C(=O)Nc2cc3ccccc3oc2=O)cc1	-19	-4	9	40	0	79*
CC(C)Cn1c(O)c(/C=C2\C=NN=C2c2ccccc2)sc1=S	.	.	83*	8	0	9
COc1ccc(NC(=O)c2sc3cc(C(F)(F)F)cnc3c2-c2cccs2)cc1	-6	.	.	.	.	.
N#Cc1ccc(-c2ccc3c(c2)[C@H]2[C@H](CCN2C(=O)C2CCCC2)[C@@H](CO)N3)cc1	.	-13	7	.	0	2
CO[C@@H]1CN(C)C(=O)c2cc(NC(=O)Nc3ccccc3F)ccc2OC[C@@H](C)N(Cc2ccccc2F)C[C@H]1C	-2	0	-4	.	0	6
O=C(C[C@H]1CC[C@H]2[C@@H](COC[C@@H](O)CN2Cc2cccc(Cl)c2)O1)N1CCCCC1	-15	-3	-3	9	0	10
CN(C)CC(=O)Nc1ccc2c(c1)[C@H]1C[C@H](CC(=O)NCc3cccc(F)c3)O[C@H](CO)[C@H]1O2	7	0	3	9	0	-4
CC(=O)c1cccc(Nc2ncnc3ccc(Br)cc23)c1	.	-1	49*	14	0	6
C[C@H](O)C#Cc1ccc2c(c1)O[C@H](CN(C)Cc1ccc(-c3ccccc3)cc1)[C@H](C)CN([C@@H](C)CO)S2(=O)=O	-15	2	-18	81*	0	15
COc1ccc(-c2cc(C(F)(F)F)nc(S(=O)(=O)CCCC(=O)Nc3cccnc3Cl)n2)cc1OC	.	0	-7	72*	0	20
SMILES	PGC1a acetyl inh	AF4-AF9 inh	INS-1E GSIS act	PAX8 inh HTS	Xi reactivation	EWS-Fli inh
Oc1ccc(CCNc2c3ccccc3nc3ccccc23)cc1O	.	19	3	-71	0	70*
O=C(Cc1nnc(NC(=O)c2ccccc2)s1)N/N=C/c1ccco1	-1	-17	.	132*	0	-35
C[C@H](CO)N1C[C@H](C)[C@H](CN(C)S(C)(=O)=O)Oc2c(NS(=O)(=O)c3cn(C)cn3)cccc2C1=O	-4	-1	7	.	0	-6
c1nc(CCO[C@H]2CCCCO2)cc2cc3c(cc12)OCO3	.	-1	12	5	0	75*
CCN(CC)c1ccc(NC(=O)CN(C)Cc2cccs2)cc1	.	27*	5	-6	0	-3
O=C(COC(=O)Cc1ccc(F)cc1)NCCc1ccccc1	.	-3	43*	.	0	-2
Cc1ccccc1C(=O)N1CCN(c2ccc(NC(=O)c3ccc([N+](=O)[O-])o3)cc2)CC1	.	-19	-5	9	0	61*
CC(C)(C)Nc1nc(OCC(F)(F)F)nc(OCC(F)(F)F)n1	-9	.	.	-5	.	.
O=C(CN1C(=O)c2ccccc2S1(=O)=O)c1ccc2c(c1)OCCCO2	-4	-3	-6	104*	0	89*
S=C(Nc1ccc(Cl)cc1)c1nc2ccccc2[nH]1	5	.	-24	-122	0	.
Cc1ccnc(NC(=O)c2cc3ccccc3o2)c1	.	-3	2	58	0	75*
COc1ccc(C(=O)c2ccc(OC)c(OC)c2)cc1	13	.	56*	.	.	.
CC(C)(CO)CNc1ccn2nccc2n1	43*	-4	18	-29	0	-11
C[C@@H]1CN([C@H](C)CO)C(=O)c2cc(NC(=O)Cn3cnnn3)ccc2O[C@@H]1CN(C)S(=O)(=O)c1ccccc1	10	1	5	.	0	-9
C[C@H]1CCCCO[C@@H](CN(C)S(=O)(=O)c2ccc(Cl)cc2)[C@@H](C)CN([C@@H](C)CO)C(=O)c2cc(N(C)C)ccc2O1	-8	?	-9	70*	0	3
CC(=O)c1cccc(Nc2c3c(nc4ccccc24)CCC3)c1	0	-17	34	21	0	56*
C[C@H](CO)N1C[C@H](C)[C@@H](CN(C)Cc2ccc(-c3ccccc3)cc2)Oc2ccc(NC(=O)Nc3ccccc3)cc2C1=O	-4	-3	-4	-7	0	0
C[C@H](CO)N1C[C@H](C)[C@@H](CN(C)C(=O)Nc2ccc(F)cc2)OCCCC[C@H](C)Oc2ccc(NC(=O)Nc3ccc(C(F)(F)F)cc3)cc2C1=O	-5	-15	12	39	1	4
CC(C)[C@H](C)NC(=O)N(C)C[C@H]1OCc2ccccc2-c2c(n(C)c3ccccc23)C(=O)N([C@H](C)CO)C[C@@H]1C	.	.	-24	.	0	.
